Experimental data from PMC9998351 (Steroids, 2023).
“And” between values parts separate entries of the source, which are not always exact repeats. Equal entries are not always repeated. “Also recorded” adds a separate entry of the source.

Key:
Acute toxicity [1] = format: in vivo, mice; settings: male, CD-1, mouse, in vivo, po
male CD-1 mice = assay: Acute toxicity; format: in vivo; settings: male CD-1 mice
male Nude mice = assay: Acute toxicity; format: in vivo; settings: male nude mice
Acute toxicity [2] = format: in vivo, mice; settings: male, Nude, mouse, in vivo, ip
[3] = test system: CRPC CWR22Rv1 xenograft tumors; settings: ref [26], cited from earlier work
[4] = Oral pharmacokinetics and bioavailability in rats; format: in vivo; settings: for bioavailability: both; for AUC(0-t): AUClast; for Vd/F: Vz/F; for AUC(0-inf): AUCinf; for half-life: T1/2, male rats
Method in brief: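 Sprague Dawley rats (8–12 wk, 3/sex/group, catheterised jugular vein) got one oral gavage dose of 10 or 50 mg/kg. Dose was a solution in cremophor:ethanol:saline (1:1:8), pH 4.0, at 10 ml/kg. EDTA plasma was collected at 5, 15, 30 min, 1, 2, 4, 6 and 24 h, precipitated with acetonitrile, and quantified by LC-MS/MS against abiraterone internal standard. Noncompartmental parameters; bioavailability from oral AUClast versus IV.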

[5] = female rats, 10 mg/kg PO, GeoMean
[6] = female rats, 10 mg/kg PO, individual rat, listed as VNPP433-3β, 10 mg/kg
[7] = female rats, 50 mg/kg PO, individual rat, listed as VNPP433-3β, 50 mg/kg
[8] = female, Sprague Dawley, rat, plasma, po, 10 mg/kg, female rats, 10 mg/kg PO, GeoMean
[9] = female, Sprague Dawley, rat, plasma, po, 10 mg/kg, female rats, 10 mg/kg PO, individual rat
[10] = male rats, 10 mg/kg PO, GeoMean
[11] = male rats, 10 mg/kg PO, individual rat, listed as VNPP433-3β, 10 mg/kg
[12] = male rats, 50 mg/kg PO, GeoMean
[13] = male rats, 50 mg/kg PO, individual rat, listed as VNPP433-3β, 50 mg/kg
[14] = male, Sprague Dawley, rat, plasma, po, 10 mg/kg, male rats, 10 mg/kg PO, GeoMean
[15] = male, Sprague Dawley, rat, plasma, po, 10 mg/kg, male rats, 10 mg/kg PO, individual rat

**Q.** Which results are given for `C[C@]12CC[C@H](n3ccnc3)CC1=CC[C@@H]1[C@@H]2CC[C@]2(C)C(n3cnc4ccccc43)=CC[C@@H]12` [Compound 2, 3β-(1H-imidazole-1-yl)-17-(1H-benzimidazole-1-yl)-androsta-5,16-diene]?
**A.** NOAEL at 72 h (Acute toxicity [1]): > 300 mg/kg; Tolerability and mortality (male CD-1 mice; 100 mg/kg PO, observed 72 hrs): well tolerated, and no mortality was observed; Mortality (male CD-1 mice; 1000 mg/kg PO, 3 mice, 1000 mg/kg): two mice died on days 2 and the third mice died on day 3; also recorded: Two mice were in a moribund stage and found dead 36 hrs. post dose, the third mice died 72 hrs. post dose; Clinical signs (male CD-1 mice; 1000 mg/kg PO, after 24 hrs): piloerection, apathy (inactive) and hypothermia; Gross necropsy, organ toxicity (male CD-1 mice; all three dose groups (100, 300, 1000 mg/kg PO), postmortem): no evident organ toxicity; Signs of toxicity at necropsy (male CD-1 mice; low (100 mg/kg) and medium (300 mg/kg) dose PO, after 72 hrs): no signs of toxicity were observed; Mortality (male Nude mice; 100 mg/kg single intraperitoneal dose, 3 mice, 100 mg/kg): one mouse died in the 100 mg/kg group; Signs of toxicity (male Nude mice; 25 and 50 mg/kg single intraperitoneal dose, two weeks): did not exhibit any signs of toxicity; MTD at 2 weeks (Acute toxicity [2]): 50 mg/kg; Host toxicity ([3]; CWR22Rv1 xenograft study): no apparent host toxicity; Suppression of tumor growth ([3]; CWR22Rv1 xenograft, 2 at 7.53-fold lower equimolar dose than Gal, p < 0.01): 84%; Efficacy compared with enzalutamide ([3]; CWR22Rv1 xenograft): more efficacious than enzalutamide; bioavailability ([4]; Sprague Dawley, rat, plasma, oral): 32 to 47%; bioavailability ([4]; Sprague Dawley, rat, plasma, po, 10 mg/kg): 32 to 34%; AUC% Extrap [4, 5]: 81.9%; Cmax/D [4, 5]: 59.4 ng/mL/mg/kg; AUC% Extrap [4, 6]: 76.9% and 88.6% and 80.8%; AUClast [4, 6]: 484 µg·min/mL and 785 µg·min/mL; Cmax [4, 6]: 408 ng/mL and 681 ng/mL; Cmax/D [4, 6]: 75.5 ng/mL/mg/kg and 40.8 ng/mL/mg/kg and 68.1 ng/mL/mg/kg; Cmax/D ([4]; female rats, 50 mg/kg PO, GeoMean): 90.0 ng/mL/mg/kg; AUClast [4, 7]: 5560 µg·min/mL and 4300 µg·min/mL; Cmax [4, 7]: 4820 ng/mL and 4320 ng/mL; Cmax/D [4, 7]: 87.6 ng/mL/mg/kg and 96.4 ng/mL/mg/kg and 86.4 ng/mL/mg/kg; AUC(0-t) [4, 8]: 11600 ng·h/mL; AUC(0-t) [4, 9]: 14900 ng·h/mL; CL/F ([4]; female, Sprague Dawley, rat, plasma, po, 10 mg/kg, CL/F, female rats, 10 mg/kg PO, GeoMean): 2.46 mL/min/kg; CL/F ([4]; female, Sprague Dawley, rat, plasma, po, 10 mg/kg, CL/F, female rats, 10 mg/kg PO, individual rat): 2.58 mL/min/kg; Cmax ([4]; female, Sprague Dawley, rat, plasma, po, 10 mg/kg, Cmax, female rats, 10 mg/kg PO, GeoMean): 594 ng/mL; Cmax ([4]; female, Sprague Dawley, rat, plasma, po, 10 mg/kg, Cmax, female rats, 10 mg/kg PO, individual rat): 755 ng/mL; Tmax ([4]; female, Sprague Dawley, rat, plasma, po, 10 mg/kg, Tmax, female rats, 10 mg/kg PO, GeoMean): 6 h; Tmax ([4]; female, Sprague Dawley, rat, plasma, po, 10 mg/kg, Tmax, female rats, 10 mg/kg PO, individual rat): 6 h; Vd/F [4, 8]: 16.3 L/kg; Vd/F [4, 9]: 12.7 L/kg; AUC(0-t) ([4]; female, Sprague Dawley, rat, plasma, po, 50 mg/kg, female rats, 50 mg/kg PO, GeoMean): 80000 ng·h/mL; AUC(0-t) ([4]; female, Sprague Dawley, rat, plasma, po, 50 mg/kg, female rats, 50 mg/kg PO, individual rat): 76800 ng·h/mL; Cmax ([4]; female, Sprague Dawley, rat, plasma, po, 50 mg/kg, Cmax, female rats, 50 mg/kg PO, GeoMean): 4500 ng/mL; Cmax ([4]; female, Sprague Dawley, rat, plasma, po, 50 mg/kg, Cmax, female rats, 50 mg/kg PO, individual rat): 4380 ng/mL; Tmax ([4]; female, Sprague Dawley, rat, plasma, po, 50 mg/kg, Tmax, female rats, 50 mg/kg PO, GeoMean): 24 h; Tmax ([4]; female, Sprague Dawley, rat, plasma, po, 50 mg/kg, Tmax, female rats, 50 mg/kg PO, individual rat): 23.3 h; AUC% Extrap [4, 10]: 16.5%; Cmax/D [4, 10]: 61.3 ng/mL/mg/kg; AUC% Extrap [4, 11]: 24.4% and 9.55% and 19.3%; AUCinf [4, 11]: 364 µg·min/mL and 715 µg·min/mL; AUClast [4, 11]: 329 µg·min/mL and 577 µg·min/mL; CL/F [4, 11]: 27.5 mL/min/kg and 14.0 mL/min/kg; Cmax [4, 11]: 460 ng/mL and 715 ng/mL; Cmax/D [4, 11]: 70.2 ng/mL/mg/kg and 46.0 ng/mL/mg/kg and 71.5 ng/mL/mg/kg; T1/2 [4, 11]: 6.3 h and 9.0 h; Vz/F [4, 11]: 15.0 L/kg and 10.9 L/kg; AUC% Extrap [4, 12]: 79.5%; Cmax/D [4, 12]: 54.5 ng/mL/mg/kg; Tmax ([4]; male rats, 50 mg/kg PO, individual rat): 6 h; AUC% Extrap [4, 13]: 94.3% and 66.9%; AUClast [4, 13]: 4460 µg·min/mL and 3600 µg·min/mL; Cmax [4, 13]: 3430 ng/mL and 3160 ng/mL; Cmax/D [4, 13]: 37.4 ng/mL/mg/kg and 68.6 ng/mL/mg/kg and 63.2 ng/mL/mg/kg; Tmax [4, 13]: 6 h; Time of peak of PO concentration-time profiles ([4]; male rats, PO): 6 h; AUC(0-inf) [4, 14]: 9380 ng·h/mL; AUC(0-inf) [4, 15]: 11400 ng·h/mL; AUC(0-t) [4, 14]: 7700 ng·h/mL; AUC(0-t) [4, 15]: 8650 ng·h/mL; CL/F ([4]; male, Sprague Dawley, rat, plasma, po, 10 mg/kg, CL/F, male rats, 10 mg/kg PO, GeoMean): 17.8 mL/min/kg; CL/F ([4]; male, Sprague Dawley, rat, plasma, po, 10 mg/kg, CL/F, male rats, 10 mg/kg PO, individual rat): 14.6 mL/min/kg; Cmax ([4]; male, Sprague Dawley, rat, plasma, po, 10 mg/kg, Cmax, male rats, 10 mg/kg PO, GeoMean): 613 ng/mL; Cmax ([4]; male, Sprague Dawley, rat, plasma, po, 10 mg/kg, Cmax, male rats, 10 mg/kg PO, individual rat): 702 ng/mL; half-life ([4]; male, Sprague Dawley, rat, plasma, po, 10 mg/kg, 10 mg/kg PO, GeoMean): 8.22 h; half-life ([4]; male, Sprague Dawley, rat, plasma, po, 10 mg/kg, 10 mg/kg PO, individual rat): 9.8 h
